Published values of several laboratories.
Protocols differ between the studies behind these lines. pEC50, pIC50: −log10 of the molar value.

SMILES	target or system	read-out	method	tested at	time	measurement	result
FC(F)(F)c1ccc(/C=N/N=C/c2ccc(C(F)(F)F)cc2)cc1		DPPH scavenging				pIC50	< 2.52
CC(=NNC(=O)c1ccccc1Br)c1ccc(Nc2nnc(-c3ccc(Cl)cc3)c3ccccc23)cc1	MCF7	cell growth or viability	MTT	2.5 µM		cell death	85.4%
CCN(CC)c1ccc(/C=N/c2ccc(F)c(Cl)c2)c(O)c1		DPPH scavenging				pIC50	4.32
O=C1O[C@H]([C@@H](O)CO)C(O)=C1O		DPPH scavenging	absorbance		30 min	pIC50	4.94
CC(=O)Nc1ccc(Oc2nnc(-c3ccc(Cl)cc3)c3ccccc23)cc1	MCF7	cell growth or viability	MTT	1.25 µM	24 h	viability	6.06%
Brc1ccc(/C=N/N=C/c2ccc(Br)cc2)cc1		DPPH scavenging				pIC50	< 2.52
Cc1c(C(=O)O)ccc2c3n(nc12)[C@@H]1[C@H](C3)N(CC2CC2)[C@@]2(C(=O)Nc3cc(Cl)ccc32)[C@H]1c1cccc(Cl)c1F	SJSA-1	cell growth or viability	resazurin			GI50	0.007 µM
CCN(CC)c1ccc(/C=N/c2ccc(F)cc2)c(O)c1		DPPH scavenging				pIC50	4.52
CC(=NNC(=O)c1cccnc1)c1ccc(Nc2nnc(-c3ccc(Cl)cc3)c3ccccc23)cc1	MCF7	cell growth or viability	MTT	10 µM		cell death	95.1%
Nc1ccc(/C=N/N=C/c2ccc(N)cc2)cc1		DPPH scavenging				pIC50	< 2.52
C=CC(=O)NC1CCN(c2ncc3ncnc(Nc4ccc(Oc5ccc6c(c5)ncn6C)c(C)c4)c3n2)CC1	C-33-A	cell growth or viability				pEC50	6.94
Brc1cccc(/C=N/N=C/c2cccc(Br)c2)c1		DPPH scavenging				pIC50	2.62
O=C(Nc1ccccc1)Nc1ccc(Oc2nnc(-c3ccc(Cl)cc3)c3ccccc23)cc1	MCF7	cell growth or viability	MTT	1.25 µM		cell death	96.1%
